Bioassay records from PubChem BioAssay.
NALP1 yeast inh: blocks the NALP1 inflammasome reconstituted in yeast | S. cerevisiae NALP1/ASC/caspase-1 growth, X-gal OD620, 72 h | inhibition, % at 10 µM | 0.61% of 280,000 active | AID 2071; in the data active = inhibition mostly above about 24%, no sharp cut-off; inactive = mostly below about 32%
ATG4B inhibitor: inhibitors of human ATG4B cysteine protease | Q9Y4P1 | AID 504462 | 0.51% of 340,000 active | inhibition, % at 8.33 µM | ATG4B cleavage of LC3-PLA2, NBD-HPC fluorescence, 1 h; in the data active = inhibition above about 40%
ALR inh: human ALR oxidase inhibition via reduced H2O2. inhibition, % (no concentration beside the values). 3.8% of 290,000 active. P55789. AID 485317. purified ALR, DTT oxidation, H2O2 HRP-luminol luminescence;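 active = mean replicate inhibition above about 79%, with every replicate also reaching it, limit read from the data; inconclusive = only one of the two criteria met; inactive = mean below limit and not every replicate reaching it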
Target sequence (P55789 whole entry, looked up): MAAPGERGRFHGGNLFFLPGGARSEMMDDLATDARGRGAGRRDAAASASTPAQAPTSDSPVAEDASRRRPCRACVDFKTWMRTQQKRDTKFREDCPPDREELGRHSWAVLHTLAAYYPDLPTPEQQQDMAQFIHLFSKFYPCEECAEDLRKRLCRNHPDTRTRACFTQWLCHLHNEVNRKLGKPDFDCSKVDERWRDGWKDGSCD
NALP3 yeast inh: inhibitors of NALP3 inflammasome in yeast; 0.39% of 330,000 active; Yeast reconstituted NLRP3/ASC/caspase-1, beta-gal luminescence, 24 h; inhibition, % at 10 µM; AID 2825;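 active = inhibition of 50% or more; inactive = inhibition below 50%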;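 note: plate controls were induced DMSO wells for no effect and uninduced yeast grown without galactose for full effect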
Calb FLC: C. albicans growth modulation with fluconazole; C. albicans CaCi-2 + fluconazole, Alamar Blue growth, 48 h; AID 1979; 0.57% of 300,000 active; growth inhibition, % (no concentration beside the values);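 active = growth inhibition above about 58% in most replicates, limit read from the data, passing the limit was not always enough; inconclusive = exactly half the replicates above a set limit; inactive = most replicates below a set limit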;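 note: all wells also contain fluconazole at 8 µg/ml as a sub-toxic cotreatment; 0% = median of DMSO wells and 100% = median of geldanamycin control wells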
UCH37 inh: inhibitors of human deubiquitinating enzyme UCH37 | AID 588478 | 0.33% of 330,000 active | Q9Y5K5 | purified proteasome/UCH37, Ub-AMC cleavage fluorescence | inhibition, % (concentration not given with the values);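 active = mean inhibition over replicate wells above about 20%, limit read from the data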;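 note: 0% = compound-free wells with enzyme and 100% = wells lacking proteasome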
Target sequence (Q9Y5K5 whole entry, looked up): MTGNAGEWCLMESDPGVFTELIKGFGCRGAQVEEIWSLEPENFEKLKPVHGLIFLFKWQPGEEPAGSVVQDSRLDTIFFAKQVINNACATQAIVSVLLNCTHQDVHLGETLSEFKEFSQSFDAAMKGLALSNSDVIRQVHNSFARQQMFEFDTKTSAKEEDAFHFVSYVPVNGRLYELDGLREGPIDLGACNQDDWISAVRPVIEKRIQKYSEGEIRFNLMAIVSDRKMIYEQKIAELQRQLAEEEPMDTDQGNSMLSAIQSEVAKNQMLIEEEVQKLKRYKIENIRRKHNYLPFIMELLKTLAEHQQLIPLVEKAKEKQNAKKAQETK
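Material: Human UCH37 enzyme supplied as purified proteasome complex | Schedule: 30 min compound-proteasome preincubation then 25 min substrate reaction, room temperature | Detection: AMC fluorescence from Ub-AMC cleavage, excitation 355 nm, emission 460 nm | Benchmarks: Wells without proteasome as full block, compound-free enzyme plus substrate as uninhibited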
ATG4B conf: ATG4B (human) inhibition, single-dose confirmed; shares compounds with ATG4B inhibitor; ATG4B protease fluorescent substrate cleavage assay; inhibition, % at 8.33 µM; 92% of 320 active; AID 504757; in the data active = inhibition above about 39%
PLA2 ctr: inhibits human PLA2, flagging false ATG4B inhibitors | shares compounds with ATG4B inhibitor | purified PLA2, NBD-C6-HPC fluorescence, 45 min | inhibition, % at 8.33 µM | 66% of 1,600 active; in the data active = inhibition above about 50%
Numbers without * were called inactive; ? = inconclusive; / = not tested or not shown. Rows were chosen to be rich in hits. Some 4.8% of all compounds tested hit in one or more screens of this group.

SMILES	NALP1 yeast inh	ATG4B inhibitor	ALR inh	NALP3 yeast inh	Calb FLC	UCH37 inh	PLA2 ctr	others
Cc1ccccc1CN(C)CC(=O)Nc1ccccc1-c1ccccc1	29	51*	1	1	7	4	54*
NC(Cc1nc(-c2ccc(Br)cc2)cs1)=NO	/	/	/	/	/	6	/
O=C(NC=NOCc1cccc(C(F)(F)F)c1)N1OC[C@@H]2COc3ccc4ccccc4c3[C@@H]21	/	/	/	/	/	6	/
CCC(=O)n1nc(NCc2ccccc2OC)nc1NCc1ccccc1OC	1	41*	-3	11	5	1	37
Cc1ccc(NC2=C/C(=N\S(=O)(=O)c3cccs3)c3ccccc3C2=O)c(C)c1	4	56*	-34	17	-1	65*	61*
Cc1cc(C)c(COCc2cc(C=NO)c(C)cc2C)cc1C=NO	/	/	/	/	/	5	/
COc1ccc(C(C)=Nn2cnnc2)cc1	/	/	/	/	/	-2	/
COc1ccc(NC(=O)CCC(=O)NN=Cc2cccnc2)cc1	/	/	/	/	/	1	/
COc1ccc(C=NN2CCN(c3ccccc3OC)CC2)cc1OC	/	/	/	/	/	2	/
O=C(O)c1ccc(NN=C/C=C/c2ccccc2)cc1	/	/	/	/	/	18	/
C/C(C=NNC(=O)Cc1cccn1C)=C/c1ccco1	/	/	/	/	/	10	/
O=C(O)C1Nc2c(Cl)cc(Cl)cc2C2C=CCC12 (configuration not stated)	11	65*	48	/	3	8	46	ATG4B conf=21
Cc1cccc(NC(=O)CSc2nnc(-c3cc(C)n(-c4ccccc4)c3C)o2)c1C	-7	41*	-5	18	9	3	56*
CC(C)c1ccc(NC2CCCN(C(=O)c3ccc(N4CCOCC4)cc3)C2)cc1 (configuration not stated)	9	77*	98*	10	-3	1	82*
COc1ccc(S(=O)(=O)N(Cc2cccs2)C2CCCC2)cc1	16	50*	99*	20	9	3	54*
CCCOC(=O)c1c(NC(=O)CCCn2nc([N+](=O)[O-])c(Cl)c2C)sc(C(=O)OC)c1C	20	62*	0	18	41	6	57*
O=C(c1ccc(OC2CCN(Cc3ccccc3OC(F)F)CC2)cc1)N1CCCC1	2	42*	-4	11	-6	4	52*
Cc1ccc(-c2nnc(SCc3ccccc3F)o2)cc1	6	48*	-3	26	-8	0	38	ATG4B conf=69*
Cc1ccc(N(CC(=O)NN=Cc2cccs2)S(C)(=O)=O)cc1Cl	/	/	/	/	/	4	/
CC(C)(C)c1ccc2c(c1)OC(C(=O)NN=Cc1ccccn1)CO2 (configuration not stated)	/	/	/	/	/	3	/
COc1c(C=NNc2nc(N3CCCCC3)nc(N3CCCCC3)n2)cccc1[N+](=O)[O-]	/	/	/	/	/	4	/
O=C(Nc1ccccc1-c1ccccc1)NC1CC2CCCC(C1)N2Cc1ccc(F)cc1 (configuration not stated)	14	72*	-4	18	-2	6	66*
CCOc1ccc(S(=O)(=O)NCCC(=O)N2CCN(c3ncccn3)CC2)cc1	/	-11	/	8	/	1	/
O=C(Oc1ccc(C=NO)cc1)c1ccccc1	/	/	/	/	/	1	/
CC(C)c1ccc(Nc2nc(NCc3ccco3)nc(N3CCOCC3)n2)cc1	-21	41*	-4	18	-6	2	57*
SMILES	NALP1 yeast inh	ATG4B inhibitor	ALR inh	NALP3 yeast inh	Calb FLC	UCH37 inh	PLA2 ctr	others
COc1cc([N+](=O)[O-])cc(/C=C2/SC(=S)N(Cc3ccccc3)C2=O)c1O	11	49*	97*	/	?	21*	75*
CCOc1cc(/C=C2\C(=O)N(c3nc(-c4ccc(Br)cc4)cs3)N=C2c2ccccc2)ccc1O	8	53*	-1	-10	?	8	47	ATG4B conf=66*
Cc1c(Cl)c([N+](=O)[O-])nn1CCCC(=O)Nc1cccc(Cl)c1	25	75*	-6	16	16	5	78*
O=S(=O)(ON=C1CCCc2ccccc21)c1ccc(Cl)cc1	/	/	/	/	/	2	/
CC(C)C(=O)Nc1ccccc1C(=O)NN=Cc1ccc([N+](=O)[O-])cc1	/	/	/	/	/	7	/
COc1ccc(C(CCNCc2ccccc2)c2ccc(F)cc2)cc1 (configuration not stated)	31	8	-76	30	-3	4	/
COc1ccc(OCC(O)CN2CCN(c3ccc(Cl)cc3)CC2)cc1 (configuration not stated)	14	3	1	21	-2	6	/
CC(=NNC(=O)c1ccc(COc2ccccc2)cc1)c1ccncc1	/	/	/	/	/	4	/
Oc1ccc(-c2csc(Nc3ccc4c(c3)OCO4)n2)c(O)c1	/	42*	/	/	/	6	59*
CCc1nc(N2CCC(C)CC2)c2oc3ccccc3c2n1	14	57*	-3	5	-11	-9	68*
COc1ccccc1C=NNC(=O)c1cccc(NC(=O)c2ccccc2C)c1	/	/	/	/	/	1	/
O=C(/C=C1\NC2(CCCC2)Cc2ccccc21)C(=O)N/N=C/c1ccccc1O	22	44*	0	17	95*	/	47
COc1ccc(C=NNc2nc(C)cc(-c3ccccc3)n2)cc1OC	/	/	/	/	/	0	/
CC(=NNC(=O)c1sccc1C)c1cccnc1	/	/	/	/	/	5	/
O=C(CNCC1CCCCC1)Nc1ccccc1N1CCCCC1	3	41*	18	3	-9	4	39	ATG4B conf=65*
Cc1ccc2c(c1)nnn2C1CCN(S(=O)(=O)c2ccc(C(=O)N3CC(C)CC(C)C3)cc2)CC1 (configuration not stated)	12	59*	-4	11	-3	2	73*
NS(=O)(=O)c1ccc(NN=Cc2ccc(O)c(O)c2O)c([N+](=O)[O-])c1	/	/	/	/	/	10	/
O=C(c1cccc(NC2=NC3CS(=O)(=O)CC3S2)c1)N1CCN(c2ncccn2)CC1 (configuration not stated)	6	-1	-1	4	10	4	/
Cc1ccc(C)c(NNC(=O)C(=O)NNc2cc(C)ccc2C)c1	-11	-3	2	-2	-24	6	/
CCOC(=O)C1CCN(C(=O)C2CCN(c3nn4c(=O)cc(C)nc4s3)CC2)CC1	3	-3	-4	22	-5	2	/
CCCc1cc(C(=O)N(C2CCCCC2)C2CCCCC2)no1	3	60*	-27	7	3	1	72*
CCC(C)c1ccccc1NC(=O)COC(=O)c1ccc2[nH]c3c(c2c1)CCCC3 (configuration not stated)	21	42*	-10	14	-24	-10	57*
